Active and inactive are the calls of the source. The rule behind the calls is not given here.

Consider six compounds from ChEMBL document CHEMBL3813690, “Synthesis and Th1-immunostimulatory activity of α-galactosylceramide analogues bearing a halogen-containing or selenium-containing acyl chain” (Bioorg Med Chem, 2016).

Holding throughout (type): cell-based
Test [1] is filed under the species Mus musculus. The test can be described thus: Activity at CD1d in C57BL/6 mouse splenocytes assessed as production of IFN-gamma at 10 to 1000 nM after 48 hrs by ELISA. The method, boiled down: (§1)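 Freshly prepared mouse splenocytes, washed three times by centrifugation in medium, counted in Türk's solution, seeded at 3 × 10⁵ cells/well in RPMI1640 with 10% FBS and 1% penicillin–streptomycin. Ligands dissolved in pyridine (1 mg/mL stock), diluted in medium to final 10, 30, 100, 300 and 1000 nM. Incubated 48 h at 37 °C; supernatant IFN-γ and IL-4 measured by ELISA. KRN7000 as positive control.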

The species named for test [2] is Mus musculus. The test can be described thus: Activity at CD1d in C57BL/6 mouse splenocytes assessed as production of IL4 at 10 to 1000 nM after 48 hrs by ELISA. The method, boiled down:
as §1

Test [3] is filed under the species Mus musculus. Nature of the test: Activity at CD1d in C57BL/6 mouse splenocytes assessed as production of IL4 at 100 nM after 48 hrs by ELISA relative to KRN7000. The method, boiled down:
as §1

For test [4], the species on record is Mus musculus. Nature of the test: Activity at CD1d in C57BL/6 mouse splenocytes assessed as ratio of IFN-gamma production to IL4 production at 100 nM after 48 hrs by ELISA. The method, boiled down:
as §1

Test [5] is filed under the species Mus musculus. Nature of the test: Activity at CD1d in C57BL/6 mouse splenocytes assessed as production of IFN-gamma at 100 nM after 48 hrs by ELISA relative to KRN7000. The method, boiled down:
as §1

For `CCCCCCCCCCCCCC[C@@H](O)[C@@H](O)[C@H](CO[C@H]1O[C@H](CO)[C@H](O)[C@H](O)[C@H]1O)NC(=O)CCCCCCCCCCCCCCCC[Se]CCCCCCCC`, the result in the test listed under Mus musculus [1] and in the test listed under Mus musculus [2] was Active. In addition, the values for the Activity in the test filed under Mus musculus [3] and in the test listed under Mus musculus [5] were 35% and 103%, respectively. For the same compound, the Ratio in the test listed under Mus musculus [4] amounted to 2.9.
`CCCCCCCCCCCCCC[C@@H](O)[C@@H](O)[C@H](CO[C@H]1O[C@H](CO)[C@H](O)[C@H](O)[C@H]1O)NC(=O)CCCCCCCCCCCCCCCCCCCCCCCCF`: the outcome in the test listed under Mus musculus [1] and in the test listed under Mus musculus [2] was Active. The Activity in the test filed under Mus musculus [3] was 21%; in the test listed under Mus musculus [5], 104%. In addition, the Ratio in the test filed under Mus musculus [4] stood at 5.
With `CCCCCCCCCCCCCC[C@@H](O)[C@@H](O)[C@H](CO[C@H]1O[C@H](CO)[C@H](O)[C@H](O)[C@H]1O)NC(=O)CCCCCCCCCCCCCCCCCCCCCCCCBr`, the result in the test filed under Mus musculus [1] and in the test listed under Mus musculus [2] was Active. Further, the values for the Activity in the test filed under Mus musculus [3] and in the test listed under Mus musculus [5] were 19% and 84%, respectively. Also, the Ratio in the test listed under Mus musculus [4] is 4.4.
Regarding `CCCCCCCCCCCCCCCCCCCCCCCCCC(=O)N[C@@H](CO[C@H]1O[C@H](CO)[C@H](O)[C@H](O)[C@H]1O)[C@H](O)[C@H](O)CCCCCCCCCCCCCC`, in the test listed under Mus musculus [2], the outcome was Active.
`CCCCCCCCCCCCCC[Se]CCCCCCCCCCC(=O)N[C@@H](CO[C@H]1O[C@H](CO)[C@H](O)[C@H](O)[C@H]1O)[C@H](O)[C@H](O)CCCCCCCCCCCCCC`: the outcome in the test listed under Mus musculus [1] and in the test listed under Mus musculus [2] was Active. The Activity in the test listed under Mus musculus [3] worked out at 39%; in the test filed under Mus musculus [5], 130%. The Ratio in the test filed under Mus musculus [4] came to 3.3.
On to `CCCCCCCCCCCCCC[C@@H](O)[C@@H](O)[C@H](CO[C@H]1O[C@H](CO)[C@H](O)[C@H](O)[C@H]1O)NC(=O)CCCCCCCCCCCCCCCCCCCCCCCCCl`, for which the outcome in the test filed under Mus musculus [1] and in the test filed under Mus musculus [2] was Active. For the same compound, the Activity amounted to 18% in the test filed under Mus musculus [3] and 68% in the test filed under Mus musculus [5]. For the same compound, in the test filed under Mus musculus [4], the Ratio turned out to be 3.8.
